Experimental data published in ChEMBL document CHEMBL1629439, “High-throughput identification of antibacterials against methicillin-resistant Staphylococcus aureus (MRSA) and the transglycosylase” (Bioorg Med Chem, 2010).
≈ marks a conversion by molar mass, not a printed value.

Legend:
Staphylococcus aureus [1] = assay: Antimicrobial activity against methicillin-resistant Staphylococcus aureus isolate NTUH4722 after 18 to 24 hrs by alamar blue assay; type: functional
Summary of the method: (§1)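 Broth microdilution per NCCLS standard, Mueller-Hinton broth, 8-point twofold dilutions; exponentially growing cells at 5 10^5 cells/ml with compound, 18–24 h at 37 C; 20% Alamar blue added, fluorescence read; MIC90 taken as lowest concentration preventing at least 90% growth.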

Acinetobacter baumannii = assay: Antimicrobial activity against Acinetobacter baumannii ATCC 49139 after 18 to 24 hrs by alamar blue assay; type: functional; conditions: Acinetobacter baumannii, ATCC 49139; read-out: MIC
Summary of the method: (§2)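 Broth microdilution per NCCLS in Mueller-Hinton broth, 8-point twofold dilutions, 384-well format. Exponential-phase cells at 5 × 10^5 cells/ml incubated with compound 18–24 h at 37 °C, then 20% Alamar blue added and fluorescence read. MIC90 taken as the lowest concentration preventing at least 90% bacterial growth.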

Staphylococcus aureus [2] = assay: Antimicrobial activity against Staphylococcus aureus ATCC 29213 after 18 to 24 hrs by alamar blue assay
[3] = test system: Mycolicibacterium smegmatis; assay: Antimicrobial activity against Mycobacterium smegmatis BCRC 11565 after 18 to 24 hrs by alamar blue assay; type: functional; conditions: Mycolicibacterium smegmatis, BCRC 11565; read-out: MIC; summary of the method: as §2
Serratia marcescens = assay: Antimicrobial activity against Serratia marcescens ATCC 14756 after 18 to 24 hrs by alamar blue assay; type: functional; conditions: Serratia marcescens, ATCC 14756; read-out: MIC; summary of the method: as §2
Escherichia coli = assay: Antimicrobial activity against Escherichia coli ATCC […] after 18 to 24 hrs by alamar blue assay; type: functional; conditions: Escherichia coli; read-out: MIC; summary of the method: as §2
[4] = test system: Stenotrophomonas maltophilia; assay: Antimicrobial activity against Stenotrophomonas maltophilia ATCC 13637 after 18 to 24 hrs by alamar blue assay; type: functional; conditions: Stenotrophomonas maltophilia, ATCC 13637; read-out: MIC; summary of the method: as §2
Pseudomonas aeruginosa = assay: Antimicrobial activity against Pseudomonas aeruginosa ATCC 25619 after 18 to 24 hrs by alamar blue assay; type: functional; conditions: Pseudomonas aeruginosa, ATCC 25619; read-out: MIC; summary of the method: as §2
Staphylococcus aureus [5] = assay: Antimicrobial activity against methicillin-resistant Staphylococcus aureus ATCC 33592 after 18 to 24 hrs by alamar blue assay; type: functional; conditions: Staphylococcus aureus, ATCC 33592; read-out: MIC; summary of the method: as §1
Staphylococcus aureus [6] = assay: Antimicrobial activity against oxacillin- and methicillin-resistant Staphylococcus aureus isolate Sa-OXA-R2 after 18 to 24 hrs by alamar blue assay; type: functional; summary of the method: as §1
Bacillus subtilis = assay: Antimicrobial activity against Bacillus subtilis ATCC 23857 after 18 to 24 hrs by alamar blue assay; type: functional; summary of the method: as §2

Compound | MIC (Staphylococcus aureus [1]) [mg/L] | MIC (Acinetobacter baumannii) [mg/L] | MIC (Staphylococcus aureus [2]) [mg/L] | MIC [3] [mg/L] | MIC (Serratia marcescens) [mg/L] | MIC (Escherichia coli) [mg/L] | MIC [4] [mg/L] | MIC (Pseudomonas aeruginosa) [mg/L] | MIC (Staphylococcus aureus [5]) [mg/L] | MIC (Staphylococcus aureus [6]) [mg/L] | MIC (Bacillus subtilis) [mg/L]
COC(=O)c1c(NC(=O)c2ccc([N+](=O)[O-])o2)sc2c1CC(C)(C)NC2(C)C | 4 (≈ 9.82 µM) | 12 (≈ 29.5 µM) | 2 (≈ 4.91 µM) | 0.5 (≈ 1.23 µM) | 32 (≈ 78.5 µM) | 256 (≈ 628 µM) | 32 (≈ 78.5 µM) | 128 (≈ 314 µM) | 2 (≈ 4.91 µM) | 2 (≈ 4.91 µM) | 0.06 (≈ 0.147 µM)
Cc1c(CC(=O)N[C@@H](C(=O)O)C(C)C)c(=O)oc2c(C)c3occ(-c4ccc(Cl)cc4)c3cc12 | 2.5 (≈ 5.19 µM) | > 256 | 1.25 (≈ 2.59 µM) | 1 (≈ 2.07 µM) | > 256 | > 256 | > 256 | > 256 | 1.25 (≈ 2.59 µM) | 2.5 (≈ 5.19 µM) | > 64
NC(=O)c1oc2ccccc2c1NC(=O)c1ccc([N+](=O)[O-])o1 | 0.5 (≈ 1.59 µM) | 12 (≈ 38.1 µM) | 2 (≈ 6.34 µM) | 0.5 (≈ 1.59 µM) | 32 (≈ 102 µM) | 256 (≈ 812 µM) | 32 (≈ 102 µM) | 128 (≈ 406 µM) | 0.5 (≈ 1.59 µM) | 2 (≈ 6.34 µM) | 0.06 (≈ 0.19 µM)
O=C1c2cc([N+](=O)[O-])cc3cc([N+](=O)[O-])cc(c23)C(=O)N1c1ccc(O)cc1 | 2.5 (≈ 6.59 µM) | > 256 | 2.5 (≈ 6.59 µM) | 4 (≈ 10.5 µM) | > 256 | > 256 | > 256 | > 256 | 2.5 (≈ 6.59 µM) | 0.3 (≈ 0.791 µM) | 4 (≈ 10.5 µM)
O=C(Nc1nnc(-c2ccccc2Cl)o1)c1cccc(C(F)(F)F)c1 | 2 (≈ 5.44 µM) | > 256 | 1 (≈ 2.72 µM) | 0.5 (≈ 1.36 µM) | > 256 | > 256 | > 256 | > 256 | 0.5 (≈ 1.36 µM) | 0.5 (≈ 1.36 µM) | 0.5 (≈ 1.36 µM)
CSc1ccccc1-c1nnc(NC(=O)c2nc3ccccc3s2)o1 | 2 (≈ 5.43 µM) | > 256 | 4 (≈ 10.9 µM) | 0.5 (≈ 1.36 µM) | > 256 | > 256 | > 256 | > 256 | 2 (≈ 5.43 µM) | 4 (≈ 10.9 µM) | 0.5 (≈ 1.36 µM)
Cc1c(CCC(=O)O)c(=O)oc2c(C)c3occ(-c4ccc(Br)cc4)c3cc12 | 0.5 (≈ 1.13 µM) | > 256 | 0.5 (≈ 1.13 µM) | 1 (≈ 2.27 µM) | > 256 | > 256 | > 256 | > 256 | 1 (≈ 2.27 µM) | 1 (≈ 2.27 µM) | > 64
O=C(Nc1cc(Cl)c(Cl)c(Cl)c1)c1cc(Cl)cc(Cl)c1O | 1 (≈ 2.59 µM) | 16 (≈ 41.5 µM) | 0.125 (≈ 0.324 µM) | 0.5 (≈ 1.3 µM) | 16 (≈ 41.5 µM) | 8 (≈ 20.8 µM) | 16 (≈ 41.5 µM) | 16 (≈ 41.5 µM) | 0.5 (≈ 1.3 µM) | 0.125 (≈ 0.324 µM) | < 0.03
Cc1ccc(-c2coc3c(C)c4oc(=O)c(CCC(=O)O)c(C)c4cc23)cc1 | 1 (≈ 2.66 µM) | > 256 | 1 (≈ 2.66 µM) | 1 (≈ 2.66 µM) | > 256 | > 256 | > 256 | > 256 | 2 (≈ 5.31 µM) | 2 (≈ 5.31 µM) | > 64
O=C(Nc1cccc(C2=Nc3ccccc3C2)c1)c1ccc([N+](=O)[O-])o1 | 0.5 (≈ 1.44 µM) | 12 (≈ 34.5 µM) | 0.5 (≈ 1.44 µM) | 0.5 (≈ 1.44 µM) | 32 (≈ 92.1 µM) | 256 (≈ 737 µM) | 32 (≈ 92.1 µM) | 128 (≈ 369 µM) | 0.25 (≈ 0.72 µM) | 0.5 (≈ 1.44 µM) | 0.06 (≈ 0.173 µM)
CCCc1cc(O)nc(N2NC(C)=CC2NC(=O)c2ccccc2)n1 (configuration not stated) | 8 (≈ 23.6 µM) | > 256 | 2 (≈ 5.89 µM) | 0.25 (≈ 0.737 µM) | > 256 | > 256 | > 256 | > 256 | 8 (≈ 23.6 µM) | 8 (≈ 23.6 µM) | 0.25 (≈ 0.737 µM)
CCc1cc(O)nc(N2NC(C)=CC2NC(=O)c2ccccc2F)n1 (configuration not stated) | 2 (≈ 5.82 µM) | > 256 | 1 (≈ 2.91 µM) | 0.25 (≈ 0.728 µM) | > 256 | > 256 | > 256 | > 256 | 4 (≈ 11.6 µM) | 1 (≈ 2.91 µM) | 0.25 (≈ 0.728 µM)
